Test results taken from ChEMBL document CHEMBL1144783, “Novel bisbenzimidazoles with antileishmanial effectiveness” (Bioorg Med Chem Lett, 2008).

Tests used:
Vero = assay: Cytotoxicity against african green monkey Vero cells by neutral red assay; assay type: cell-based; conditions: Chlorocebus sabaeus
Leishmania donovani = assay: Antileishmanial activity against Leishmania donovani by Alamar blue assay; assay type: functional, organism-based
Outline: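 L. donovani promastigotes at 2×10^6 cells/ml, 96-well format. Compounds dissolved in DMSO (2 mg ml⁻¹ stock), diluted in culture medium to final concentrations; matching DMSO dilutions as controls. Incubation 72 h at 26 °C; growth read by Alamar blue.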

[1] = test system: Trypanosoma brucei rhodesiense; assay: […] rhodesiense STIB 900 after 3 days; assay type: functional, organism-based; conditions: STIB 900, 72 h
Outline: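 Bloodstream-form trypomastigotes, 8×10^3 per well in 100 μl medium, 96-well plates. Incubated 3 days, then resazurin added and fluorescence read after a further 24 h at 37 °C to gauge parasite growth. IC50 reported.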

Pneumocystis carinii = assay: Antileishmanial activity against Pneumocystis carinii; assay type: functional, organism-based

IC50 [1]	IC50 (Pneumocystis carinii)	Structure (SMILES)	IC50 (Vero)	IC50 (Leishmania donovani)	IC90 (Leishmania donovani)
> 60 µM	> 100 µM	c1ccc2[nH]c(-c3ccc(OCCCCCCCOc4ccc(-c5nc6ccccc6[nH]5)cc4)cc3)nc2c1	46.1 µM	13.6 µM	56.2 µM
> 60 µM	> 100 µM	c1ccc2[nH]c(-c3ccc(OCCCCCCOc4ccc(-c5nc6ccccc6[nH]5)cc4)cc3)nc2c1	27.9 µM	11.8 µM	53.8 µM
> 60 µM	54.1 µM	c1ccc2[nH]c(-c3ccc(OCCCCCOc4ccc(-c5nc6ccccc6[nH]5)cc4)cc3)nc2c1	28.7 µM	1.4 µM	3.1 µM
0.85 µM	5.2 µM	c1cc(OCCCCCOc2cccc(-c3nc4ccccc4[nH]3)c2)cc(-c2nc3ccccc3[nH]2)c1	12.3 µM	10.3 µM	45.1 µM
> 60 µM	10.2 µM	c1ccc2[nH]c(-c3ccc(OCCCOc4ccc(-c5nc6ccccc6[nH]5)cc4)cc3)nc2c1	27.2 µM	1.5 µM	3.3 µM
> 60 µM	169 µM	c1ccc2[nH]c(-c3ccc(OCCCCOc4ccc(-c5nc6ccccc6[nH]5)cc4)cc3)nc2c1	> 100 µM	4.9 µM	12.9 µM
0.05 µM		N=C(N)c1ccc(OCCCCCOc2ccc(C(=N)N)cc2)cc1 [PENTAMIDINE]	> 100 µM		9.8 µM
